Experiments:
[1] = biological target: Prostaglandin G/H synthase 1 (Homo sapiens) (UniProt P23219); assay: Inhibition of COX1 peroxidase activity assessed as formation of TMPD at 100 uM by colorimetric analysis
Summary of the method: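 COX-1 peroxidase activity: assay buffer, heme and enzyme with sample (0.1 mM); oxidized TMPD appearance monitored colorimetrically at 590 nm.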

Homo sapiens = species: Homo sapiens; assay: Selectivity ratio of inhibition of COX2 to inhibition of COX1
[2] = tested on: Radical scavenging activity; assay: Antioxidant activity assessed as DPPH radical scavenging activity at 100 uM after 20 mins by spectrophotometry; type: functional
Summary of the method: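 Test solution (0.1 mM) mixed with an equal quantity of 0.1 mM DPPH in ethanol; 20 min at room temperature, then DPPH reduction read as absorbance at 517 nm. Ascorbic acid (0.1 mM) as reference.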

[3] = Antioxidant activity assessed as superoxide radical scavenging activity at 100 uM after 5 mins by NBT reduction assay; type: functional
Summary of the method: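 Superoxide generated in Tris-HCl (100 mM, pH 7.4) with NBT (300 µM), NADH (936 µM) and sample (0.1 mM); NBT reduction read after 5 min at room temperature as absorbance at 560 nm. Ascorbic acid (0.1 mM) reference.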

[4] = Antioxidant activity assessed as H2O2-induced hydroxyl radical scavenging activity at 100 uM after 5 mins by spectrophotometry; type: functional
Summary of the method: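 Mixture of FeCl2 (1 mM), 1,10-phenanthroline (1 mM), phosphate buffer (0.2 M, pH 7.8), H2O2 (0.17 M) and sample (0.1 mM); reaction started with H2O2, 5 min at room temperature, absorbance at 560 nm. Ascorbic acid (0.1 mM) reference.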

Mus musculus [5] = assay: Antiinflammatory activity in AKR mouse assessed as inhibition of carrageenan-induced paw edema at 0.01 mmol/kg dosed intradermally after 3.5 hrs relative to vehicle-treated control; type: functional
Summary of the method: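 Edema induced in right hind paw of AKR mice (both sexes, pregnant females excluded, fasted during experiment) by intradermal 0.05 mL of 2% carrageenin in water; 6–10 animals per group. Paw weight increase, injected vs uninjected paw, compared with water-treated controls as percent edema inhibition; experiments in duplicate, mean of two.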

Mus musculus [6] = assay: Toxicity in carrageenan-challenged AKR mouse up to 0.5 mmol/kg dosed intradermally; type: organism-based; conditions: in vivo, other

Sequence of Prostaglandin G/H synthase 1 (Homo sapiens) (P23219 whole entry): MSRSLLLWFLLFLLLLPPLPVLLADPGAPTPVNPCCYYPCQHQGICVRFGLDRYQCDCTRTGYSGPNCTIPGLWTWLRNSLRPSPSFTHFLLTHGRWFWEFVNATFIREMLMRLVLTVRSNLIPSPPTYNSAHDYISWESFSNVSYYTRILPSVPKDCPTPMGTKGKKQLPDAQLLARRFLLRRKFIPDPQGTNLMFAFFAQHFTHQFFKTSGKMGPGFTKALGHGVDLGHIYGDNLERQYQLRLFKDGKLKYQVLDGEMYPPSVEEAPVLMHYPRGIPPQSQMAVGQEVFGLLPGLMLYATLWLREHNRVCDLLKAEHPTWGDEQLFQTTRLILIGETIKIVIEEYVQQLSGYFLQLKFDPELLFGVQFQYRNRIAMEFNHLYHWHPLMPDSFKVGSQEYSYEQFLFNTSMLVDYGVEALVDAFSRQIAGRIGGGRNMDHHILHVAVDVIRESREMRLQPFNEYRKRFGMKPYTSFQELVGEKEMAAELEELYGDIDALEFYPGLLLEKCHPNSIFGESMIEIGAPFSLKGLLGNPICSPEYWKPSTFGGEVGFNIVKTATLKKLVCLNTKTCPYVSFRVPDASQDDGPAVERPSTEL

Row | inhibition [1] | Selectivity ratio (Homo sapiens) | Structure (SMILES) | Activity [2] | Activity [3] | Activity [4] | inhibition in vivo at 10 µmol/kg (Mus musculus [5]) | Activity (Mus musculus [6])
1 | 90.8% | 0.22 | Cn1c2ccccc2c2cc(C3CC(c4ccc(F)c(F)c4)=NN3)ccc21 (stereo unspecified) | 79.8% | 69.4% | 63.2% | – | –
2 | 14.2% | 1.3 | Cn1c2ccccc2c2cc(C3CC(c4ccc([N+](=O)[O-])cc4)=NN3)ccc21 (stereo unspecified) | 81.1% | 65.1% | 64.8% | – | –
3 | 8.85% | 1.14 | Cn1c2ccccc2c2cc(C3CC(c4cc(Cl)ccc4Cl)=NN3)ccc21 (stereo unspecified) | 91.7% | 86.3% | 78.6% | – | –
4 | 10.4% | 2.58 | Cn1c2ccccc2c2cc(C3CC(c4ccc(F)cc4F)=NN3)ccc21 (stereo unspecified) | 83.8% | 63.2% | 60.2% | – | –
5 | 46.2% | 0.49 | Cn1c2ccccc2c2cc(C3CC(c4ccc(F)cc4)=NN3)ccc21 (stereo unspecified) | 79.3% | 45.6% | 54.6% | – | –
6 | 24.1% | 1.68 | Cn1c2ccccc2c2cc(C3CC(c4ccc(Cl)cc4Cl)=NN3)ccc21 (stereo unspecified) | 92.1% | 81.7% | 69.3% | – | –
7 | 10.2% | 1.24 | Cn1c2ccccc2c2cc(C3CC(c4ccc(Cl)cc4)=NN3)ccc21 (stereo unspecified) | 79.3% | 62.4% | 55% | – | –
8 | 24.1% | 3.66 | COc1ccc(C2=NNC(c3ccc4c(c3)c3ccccc3n4C)C2)cc1OC (stereo unspecified) | 84% | 69.4% | 69.3% | 60.3% | Non-toxic
9 | 23.5% | 3.69 | COc1cc(OC)c(C2=NNC(c3ccc4c(c3)c3ccccc3n4C)C2)c(OC)c1 (stereo unspecified) | 86% | 70.4% | 74.3% | 54.3% | Non-toxic
10 | 12.2% | 1.34 | Cn1c2ccccc2c2cc(C3CC(c4ccc(Cl)c(Cl)c4)=NN3)ccc21 (stereo unspecified) | 87.4% | 61.4% | 65.1% | – | –
11 | 20.6% | 4.06 | COc1ccc(C2=NNC(c3ccc4c(c3)c3ccccc3n4C)C2)cc1 (stereo unspecified) | 80.8% | 56.2% | 58.2% | 51.4% | Non-toxic
12 | 10.2% | 2.16 | Cn1c2ccccc2c2cc(C3CC(c4ccccc4)=NN3)ccc21 (stereo unspecified) | 79.9% | 63.2% | 63.5% | – | –
13 | 18.5% | 2.61 | Cn1c2ccccc2c2cc(C3CC(c4cccs4)=NN3)ccc21 (stereo unspecified) | 85.3% | 81.1% | 63.1% | 42.2% | Non-toxic
14 | – | – | O=C1O[C@H]([C@@H](O)CO)C(O)=C1O | 91.5% | 52% | 88.3% | – | –
15 | 20.1% | 2.06 | Cn1c2ccccc2c2cc(C3CC(c4ccccn4)=NN3)ccc21 (stereo unspecified) | 72% | 62.2% | 54.8% | – | –
16 | 87.4% | 1.02 | Cn1c2ccccc2c2cc(C3CC(c4ccc(Br)cc4)=NN3)ccc21 (stereo unspecified) | 80.6% | 56.2% | 57.5% | – | –

Source: ChEMBL document CHEMBL2069230, “Synthesis, biological evaluation, and docking studies of 3-(substituted)-aryl-5-(9-methyl-3-carbazole)-1H-2-pyrazolines as potent anti-inflammatory and antioxidant agents” (Bioorg Med Chem Lett, 2012)
